Screening results from PubChem.
Rows were chosen to be rich in hits. Some 3.9% of all compounds tested hit in one or more screens of this group.
AHR act: human AHR activation; P35869; AHR-responsive luciferase reporter cells, luminescence; activation, % at 5 µM; 2.5% of 320,000 active; in the data active means activation above about 47%;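 further: 0% = vehicle wells and 100% = reference agonist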
Target sequence (P35869 whole entry, looked up): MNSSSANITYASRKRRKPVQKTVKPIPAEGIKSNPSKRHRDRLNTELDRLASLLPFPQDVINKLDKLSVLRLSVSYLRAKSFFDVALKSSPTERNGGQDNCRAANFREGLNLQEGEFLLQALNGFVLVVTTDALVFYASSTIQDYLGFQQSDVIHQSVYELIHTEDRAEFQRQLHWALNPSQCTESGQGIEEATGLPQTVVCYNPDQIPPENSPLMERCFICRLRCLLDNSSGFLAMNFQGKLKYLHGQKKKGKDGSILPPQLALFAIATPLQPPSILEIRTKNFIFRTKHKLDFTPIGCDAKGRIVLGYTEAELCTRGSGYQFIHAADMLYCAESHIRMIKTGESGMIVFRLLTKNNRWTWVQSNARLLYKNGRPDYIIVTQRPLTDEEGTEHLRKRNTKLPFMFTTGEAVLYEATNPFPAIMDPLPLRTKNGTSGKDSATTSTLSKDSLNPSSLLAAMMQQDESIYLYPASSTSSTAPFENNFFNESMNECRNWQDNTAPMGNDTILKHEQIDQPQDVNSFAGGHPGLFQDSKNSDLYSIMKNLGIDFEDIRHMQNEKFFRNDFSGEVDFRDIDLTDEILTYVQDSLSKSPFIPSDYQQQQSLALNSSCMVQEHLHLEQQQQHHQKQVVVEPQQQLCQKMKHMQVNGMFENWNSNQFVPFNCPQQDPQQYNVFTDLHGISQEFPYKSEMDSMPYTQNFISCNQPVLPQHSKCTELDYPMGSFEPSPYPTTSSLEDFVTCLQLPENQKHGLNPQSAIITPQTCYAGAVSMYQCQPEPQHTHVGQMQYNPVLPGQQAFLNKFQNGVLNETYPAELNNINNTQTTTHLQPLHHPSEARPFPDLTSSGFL
SR-BI DiI inh: inhibitors of mouse SR-BI mediated HDL lipid uptake. ldlA[mSR-BI] CHO cells, DiI-HDL uptake fluorescence, 3 h. 0.96% of 320,000 active. Q61009. inhibition, % at 12.5 µM;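 active means mean replicate inhibition of at least 70% and a set share of replicates each scoring 70 or more; inconclusive means meets just one of the two criteria; inactive means fails both criteria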;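 further: 0% = median of neutral control wells and 100% = median of positive control wells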
ABCB6 inh MLPCN: blocks the human ABCB6 transporter; K562-ABCB6 porphyrin accumulation, flow cytometry, 1 h; hits give low values; AID 602162; Q9NP58; 0.19% of 360,000 active; fluorescence ratio to DMSO, % at 10 µM;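 active means fluorescence ratio to DMSO below 75%, the collection mean minus 3 SD; inconclusive means too few cells collected in the well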;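 further: signal is porphyrin accumulated inside mitochondria; 100% equals median channel fluorescence of DMSO control wells; lower ratio means ABCB6 inhibition with less porphyrin fluorescence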
FXN GAA850 act: increases GAA850 frataxin promoter reporter activity. HEK293 lucGAA850 FXN promoter luciferase reporter, 24 h; percent of 10 µM SAHA response. activation, % at 6 µM. 0.56% of 360,000 active. AID 540364;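 active means activation above the average of all compounds screened plus 3 SD, cutoff fixed separately per campaign, cut at about 7.5% in these data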;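 further: 0% = DMSO wells and 100% = 10 µM SAHA wells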
SR-BI DiI-HDL act: SR-BI HDL lipid transfer activation; CHO ldlA[mSR-BI] cells, DiI-HDL uptake fluorescence, 3 h; 100 = double the neutral-control signal; activation, % at 12.5 µM; 0.096% of 320,000 active; AID 504775;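 active means mean replicate activation of at least 60% and every replicate at or above 60%; inconclusive means mean or all-replicate condition met, but not both; inactive means mean below 60% and not all replicates reaching 60%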;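 further: 0% = median plate neutral-control signal and 100% = twice that signal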
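System: LDL receptor-deficient CHO ldlA cells overexpressing murine SR-BI | Timing: 3 h uptake period with compound, 37 °C | Medium: HEPES-buffered (25 mM, pH 7.4) F12 plus 0.5% BSA | Dosing: Single-point compound dose | Signal: Bottom-read fluorescence, 550/595 nm | Read-out: Retained DiI signal reflecting DiI-HDL uptake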
HIF activator: HIF pathway transcriptional activation | U2OS HRE-luciferase reporter, luminescence; normalized: DMSO 0%, desferrioxamine 100% | activation, % at 7.5 µM (by protocol) | 0.32% of 300,000 active | AID 1910;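 active means mean activation of at least 10% of the iron chelator positive control signal, with at least half of replicates also reaching 10%; inconclusive means mean and replicate majority disagree about reaching 10%; inactive means mean and most replicates under 10%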
GAA30 FXN cntr: counter-screen for GAA850 frataxin promoter activators: GAA30 promoter activation | HEK293 lucGAA30 FXN promoter luciferase, 24 h; DMSO = 0%, 5 µM ipriflavone = 100% | shares compounds with FXN GAA850 act | 66% of 1,900 active | activation, % at 6 µM | AID 588350;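 active means mean activation above the mean of solvent-only control wells plus 3 SD, cut at about 22% in these data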;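 further: counterscreen of GAA850 promoter hits where activity marks nonselective or luminescence artifacts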
FXN GAA850 conf: confirmation of GAA850 frataxin (FXN) promoter activators; AID 588351; 86% of 1,900 active; shares compounds with FXN GAA850 act; activation, % at 6 µM; HEK293 lucGAA850 FXN promoter luciferase reporter, 24 h; 100% = activation by SAHA;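 active means mean activation above a set limit taken from the primary screen, cut at about 8% in these data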;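 further: 0% = DMSO wells and 100% = 10 µM SAHA wells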
ABCB6 blocker 1: blocks the human ABCB6 transporter; ratio response (% of DMSO), % at 10 µM; shares compounds with ABCB6 inh MLPCN; 700 tested, under 10 active; K562-ABCB6 porphyrin accumulation, flow cytometry, 1 h; hits give low values; AID 602430;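 active means repeat-averaged ratio response below 75% of DMSO, the collection mean minus 3 SD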;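 further: median porphyrin fluorescence at 575 nm with 488 nm excitation from mitochondria; lower ratio means less porphyrin signal so ABCB6 inhibition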
Starred values were filed as active, the others as inactive; ? = inconclusive; · = not tested or not shown.

SMILES	AHR act	SR-BI DiI inh	ABCB6 inh MLPCN	FXN GAA850 act	SR-BI DiI-HDL act	HIF activator	GAA30 FXN cntr	FXN GAA850 conf	others
O=C1NC(=O)N(c2ccccc2)C(=O)/C1=C/C=C/c1ccco1	1	·	100	6	·	2	·	·
COc1cc2c(cc1OC)CN(c1ccc([N+](=O)[O-])c(C(F)(F)F)c1)CC2	25	36	96	3	-36	-1	·	·
N#CCCn1cc(C(=O)Nc2ccccc2Br)c(-c2ccc([N+](=O)[O-])cc2)n1	-1	52	99	0	-52	1	·	·
O=[N+]([O-])c1ccc(O)c([N+](=O)[O-])c1	0	-16	93	0	16	0	·	·
CCCC/C(C)=C/[C@@H](NP(=O)(c1ccccc1)c1ccccc1)c1ccccc1	3	-14	98	9.2*	14	0	13	5
C[C@]12CCC3C(CC[C@H]4C[C@@H](O)CC[C@]34C)C1[C@H]1CN=N[C@H]1[C@@H]2O (stereo not given in full)	-1	-13	104	1	13	·	·	·
O=C1NC(=O)N(Cc2ccccc2)C(=O)/C1=C\C=C\c1ccco1	-3	8	107	13*	-8	1	8	31*
Cc1ccc(N2C(=O)NC(=O)/C(=C\C=C\c3ccco3)C2=O)cc1	3	·	100	8.0*	·	2	11	20*
COC1/C=C/C=C(\C)Cc2cc(O)c(Cl)c(c2)N(C)C(=O)CC(OC(=O)C(C)C)C2(C)OC2C(C)C2CC1(O)NC(=O)O2 (stereo not given)	·	-15	95	19*	15	·	-17	21*
CC1=C(C/C(C)=C/c2ccccc2)/C(=C/CO)[C@H](O)[C@](C)(O)C12CC2	1	5	104	-2	-5	-1	·	·
CCOc1cc2c(cc1OCC)-n1cccc1C(c1ccccc1OC)NC2 (stereo not given)	4	9	73*	-7	-9	2	·	·	ABCB6 blocker 1=98
C/C(=N\N1CCCCC1c1cccnc1)c1c(O)n(C2CCCCC2)c(=S)[nH]c1=O (stereo not given)	6	-2	128	8.2*	2	-1	15	17*
O=[N+]([O-])c1ccc(Cl)c([N+](=O)[O-])c1	-4	-11	107	8.0*	11	·	38*	78*
O=c1ccc2cc(OC3O[C@H](CO)[C@@H](O)[C@H](O)[C@H]3O)c(O)cc2o1 (stereo not given in full)	-1	-9	100	4	9	·	·	·
CCCCn1c(O)c(/C(CC)=N/N2CCCCC2c2cccnc2)c(=O)[nH]c1=S (stereo not given)	9	-23	95	1	23	0	·	·
Cc1c(O)ccc(C(=O)CN2CC(C)OC(C)C2)c1O (stereo not given)	1	-17	89	-1	17	0	·	·
CN1C(=O)/C(=C/c2ccc(N3CCCCCC3)o2)C(=O)NC1=S	12	2	100	9.9*	-2	3	100*	47*
Clc1ccc(CO/N=C(\Cn2ccnc2)c2ccc(Cl)cc2Cl)c(Cl)c1	10	·	·	·	·	-1	·	·
O=C1NC(=O)N(Cc2ccco2)C(=O)/C1=C/C=C/c1ccco1	0	·	98	10*	·	3	-4	26*
CC(C)(O)C(=O)Nc1ccc([N+](=O)[O-])c(C(F)(F)F)c1	1	1	99	12*	-1	·	16	7
COc1cccc(CNCCc2c[nH]c3ccccc23)c1OC	3	-14	94	-2	14	-1	·	·
COc1ccc(CNCCc2c[nH]c3ccccc23)c(OC)c1OC	2	-9	97	8.1*	9	0	13	8.7*
CN1CCN(c2ccc3c(c2)S(=O)(=O)c2ccccc2C3=O)CC1	43	-8	96	8.8*	8	4	97*	35*
CN1C(=O)/C(=C\c2ccc(N3CCCCC3)o2)C(=O)NC1=S	6	-39	97	5	39	4	·	·
O=C1C=C2C=C[C@@H]3CC2(O1)[C@H]1CCCCN31	-2	7	97	8.1*	-7	·	36*	14*
N#Cc1cn(C2OC(CO)C(O)C2O)c2ncnc(N)c12 (stereo not given)	·	-185	98	14*	?	·	48*	-4
C=C1C(C)C2C(Cc3ccccc3)NC(=O)C23C(OC(C)=O)C=CC(C)(O)CC(C)CC=CC3C1O (stereo not given)	·	-14	88	7.6*	14	·	17	23*
Cc1cccc(N2C(=O)CC(=O)NC2=O)c1	15	-12	88	-1	12	-1	·	·
N#Cc1ccc(NC(=O)CN2CCCCCC2)cc1Cl	-4	·	101	1	·	0	·	·
